Laboratory results taken from publication PMC9529790 (Nature chemical biology, 2022).
Each block holds one molecule with its values, some of them ahead of it.

Key:
[1] = system: parental and 5-FU-resistant SW480 cell lines; test: Spheroid growth of parental and 5-FU-resistant SW480 lines; format: cell-based, human; conditions: spheroids
Summary of the method: (§1)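 SW480 cells were seeded on solidified Matrigel in RPMI-1640 spheroid medium containing 20 ng/mL EGF, 20 ng/mL FGF, heparin, N-2 supplement and penicillin/streptomycin. Seeding was 1,000 cells/well (96-well) or 5,000 cells/well (24-well). Test compound was added in medium and cultures were grown 7 days at 37 °C with 5% CO2. Spheroids were imaged by phase contrast (some stained with crystal violet), and small objects excluded before area analysis.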

ALDH1B1 = molecular target: T1, ALDH1B1 (Homo sapiens, UniProt P30837); test: ALDEFLUOR assay, ALDH1B1 transiently expressed in ALDH1A3-/- A375 cells; format: cell-based; conditions: flow cytometry
T1 sequence (P30837 18-517): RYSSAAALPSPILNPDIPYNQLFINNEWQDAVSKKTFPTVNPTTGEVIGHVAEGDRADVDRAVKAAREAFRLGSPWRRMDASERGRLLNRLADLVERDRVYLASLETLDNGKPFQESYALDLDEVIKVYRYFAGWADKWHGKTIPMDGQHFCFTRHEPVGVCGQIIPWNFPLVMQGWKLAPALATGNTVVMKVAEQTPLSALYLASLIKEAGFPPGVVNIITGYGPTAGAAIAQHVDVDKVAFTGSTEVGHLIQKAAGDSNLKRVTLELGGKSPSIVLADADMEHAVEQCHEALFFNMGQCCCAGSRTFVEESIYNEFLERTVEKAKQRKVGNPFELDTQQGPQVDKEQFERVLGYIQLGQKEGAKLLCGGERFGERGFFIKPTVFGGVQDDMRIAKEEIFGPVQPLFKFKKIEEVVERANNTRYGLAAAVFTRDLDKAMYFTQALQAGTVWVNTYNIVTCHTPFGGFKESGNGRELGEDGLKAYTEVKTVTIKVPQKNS
Summary of the method: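 ALDH1A3-knockout A375 cells were grown 24 h, then transfected with empty pCMV6, pCMV6-GFP (to estimate transfection efficiency) or pCMV6-ALDH1B1. Medium was changed at 24 h and cells grown another 24 h. Trypsinized cells in ALDEFLUOR buffer were exposed to test compound for 15 min at 37 °C with 5% CO2, then to ALDEFLUOR reagent for 30 min. Live single cells (DAPI gating) were analysed by flow cytometry; read-out is % of cells outside the negative-control gate (ALDEFLUOR vs SSC-A).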

SW480 cells = test: Thermal proteome profiling; format: binding, human; conditions: 2 µM, 1 hour; cutoffs ΔTm ≥ 1.5 °C and P < 0.05
[2] = system: ALDH1B1 variants (E124G/N457G and V173I/N457G); test: Inhibitor resistance of ALDH1B1 mutants; format: biochemical, human
Summary of the method: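 A375 ALDH1A3-knockout cells were transfected (3:1 DNA:FuGENE HD) with wild-type or mutant pCMV6-ALDH1B1 and grown 48 h. Cells in ALDEFLUOR buffer received ALDEFLUOR reagent. Within 10 s, aliquots were moved to tubes holding DMSO, DEAB (1.5 mM stock in EtOH) or test compound (100 µM or 10 µM stocks in DMSO). Tubes were incubated 30 min at 37 °C, cells pelleted, and analysed by flow cytometry.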

[3] = molecular target: T2, endogenous ALDH1B1 in live SW480 cells (Homo sapiens, UniProt P30837); test: Cellular thermal shift assay; format: binding; conditions: 10 µM, 1 hour
T2 sequence (P30837 18-517): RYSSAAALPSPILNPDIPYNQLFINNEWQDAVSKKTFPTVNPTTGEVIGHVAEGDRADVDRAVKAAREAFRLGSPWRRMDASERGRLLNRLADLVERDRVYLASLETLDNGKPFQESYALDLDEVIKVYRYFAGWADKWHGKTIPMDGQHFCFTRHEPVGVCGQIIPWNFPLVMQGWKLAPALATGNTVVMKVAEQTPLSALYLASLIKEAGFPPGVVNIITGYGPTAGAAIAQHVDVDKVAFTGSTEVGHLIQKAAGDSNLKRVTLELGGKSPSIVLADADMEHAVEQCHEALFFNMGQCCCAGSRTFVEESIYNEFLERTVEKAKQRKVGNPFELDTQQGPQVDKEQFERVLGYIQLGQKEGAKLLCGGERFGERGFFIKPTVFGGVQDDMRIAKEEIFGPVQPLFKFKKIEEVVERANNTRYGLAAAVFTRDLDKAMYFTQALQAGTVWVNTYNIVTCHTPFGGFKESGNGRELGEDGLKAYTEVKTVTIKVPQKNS
Summary of the method: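 SW480 cells were grown in 15-cm dishes, trypsinized at about 80% confluence, and kept live in the incubator for 1 h. Cells were then pelleted at 480 x g for 5 min, washed with PBS and resuspended in PBS with protease inhibitors. Total protein per lane was checked on stain-free gels alongside immunoblotting of ALDH1B1.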

wild-type colon PDOs = test: Patient-derived organoid viability; format: cell-based, human; conditions: seven days treatment; compared with tumor PDOs
Summary of the method: (§2)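 Organoids (wild-type colon or colorectal tumour) were dissociated with TrypLE plus 10 µM Y-27632. They were plated as 10-µL BME-2 domes at 1,000 cells/µL in WENR medium with 10 µM Y-27632 and 2.5 µM CHIR99021, and grown 3–5 days. Test compound at varying concentrations in WENR was then given for 7 days. Viability was read as resazurin metabolism with 10% Alamar Blue: 4 h for tumour PDOs, 6 h for wild-type PDOs, at 37 °C in the dark.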

[4] = system: E124G/N457G mutant-expressing cells; format: cell-based, human
Summary of the method: as §1

[5] = system: colorectal tumor PDO lines; test: Patient-derived organoid viability; format: cell-based, human; conditions: seven days treatment; CTO1-CTO4
Summary of the method: as §2

[6] = molecular target: T3, ALDH1B1 (aldehyde dehydrogenase 1B1), human recombinant, mitochondria-targeting sequence removed (human), P30837; test: crystal structure; conditions: remark: other sources report otherwise
T3 chain: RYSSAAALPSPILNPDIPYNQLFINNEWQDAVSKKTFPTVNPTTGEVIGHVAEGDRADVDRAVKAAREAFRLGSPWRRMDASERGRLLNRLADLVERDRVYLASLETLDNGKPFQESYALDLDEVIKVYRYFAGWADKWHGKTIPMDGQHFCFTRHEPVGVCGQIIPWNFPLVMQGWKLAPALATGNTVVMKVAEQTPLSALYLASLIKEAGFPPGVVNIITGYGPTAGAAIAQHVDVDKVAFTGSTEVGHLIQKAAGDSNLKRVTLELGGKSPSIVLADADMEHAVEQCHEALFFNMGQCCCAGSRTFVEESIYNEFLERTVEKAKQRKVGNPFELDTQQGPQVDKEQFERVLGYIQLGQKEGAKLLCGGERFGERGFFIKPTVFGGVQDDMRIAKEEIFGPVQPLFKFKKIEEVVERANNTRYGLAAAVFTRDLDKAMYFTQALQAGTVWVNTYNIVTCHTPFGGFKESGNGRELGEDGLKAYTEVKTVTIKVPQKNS

loss of sensitivity of 5-FU-resistant SW480 line versus parental line [1]: approximately 20 fold
Molecule: O=c1[nH]cc(F)c(=O)[nH]1 [5-FU]

cellular ALDH1B1 activity (ALDEFLUOR signal) (ALDH1B1): abrogated
Molecule: CCN(CC)c1ccc(C=O)cc1 [DEAB, N,N-diethylaminobenzaldehyde]

inhibitor sensitivity of ALDH1B1 variants [2]: markedly reduced inhibitor sensitivity | thermal stabilization of ALDH1B1 [3]: stabilizes endogenous ALDH1B1
Molecule: COc1cc(Cl)ccc1C1=CN(c2ccc(-c3ccccc3OC)cc2)C2=NCCCN12.O=CO [IGUANA-1]
inhibitor-dependent change in thermal stability (ΔTm), proteome-wide (SW480 cells): largest inhibitor-dependent increase in thermal stability | sensitivity of wild-type colon PDOs (wild-type colon PDOs): less sensitive | resistance of mutant-expressing spheroid cultures versus wild-type ALDH1B1 [4]: more resistant | growth of colorectal adenocarcinoma PDOs [5]: inhibit the growth of each line

stoichiometry N [6]: 4
B1: ALDH1B1 (aldehyde dehydrogenase 1B1), human recombinant, mitochondria-targeting sequence removed, P30837 18-517 (enzyme)
chain: RYSSAAALPSPILNPDIPYNQLFINNEWQDAVSKKTFPTVNPTTGEVIGHVAEGDRADVDRAVKAAREAFRLGSPWRRMDASERGRLLNRLADLVERDRVYLASLETLDNGKPFQESYALDLDEVIKVYRYFAGWADKWHGKTIPMDGQHFCFTRHEPVGVCGQIIPWNFPLVMQGWKLAPALATGNTVVMKVAEQTPLSALYLASLIKEAGFPPGVVNIITGYGPTAGAAIAQHVDVDKVAFTGSTEVGHLIQKAAGDSNLKRVTLELGGKSPSIVLADADMEHAVEQCHEALFFNMGQCCCAGSRTFVEESIYNEFLERTVEKAKQRKVGNPFELDTQQGPQVDKEQFERVLGYIQLGQKEGAKLLCGGERFGERGFFIKPTVFGGVQDDMRIAKEEIFGPVQPLFKFKKIEEVVERANNTRYGLAAAVFTRDLDKAMYFTQALQAGTVWVNTYNIVTCHTPFGGFKESGNGRELGEDGLKAYTEVKTVTIKVPQKNS
